# KCNQ1 pot: potentiators or activators of human KCNQ1 potassium channel; P51787; CHO-K1 KCNQ1, thallium flux FluxOR fluorescence; active compounds read high; B-score at 10 µM; 0.35% of 310,000 active; AID 2648;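 active means fluorescence ratio B-score, a plate-corrected score, at least three library SD, with initial intensity B-score within 5 SD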
#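 Material: CHO-K1 cells stably expressing KCNQ1. Medium: assay buffer for compound exposure, DMSO matched across wells. Reagent: K+/Tl+ depolarizing stimulus. Compound dosing: single-concentration screen. Times: 37 °C overnight plating, 90-min dark dye load, 20-min compound pretreatment. Technique: FluxOR Tl+ flux fluorescence.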
# hERG rescue: hERG (human) protection from proarrhythmic block; 0.51% of 310,000 active; CHO-hERG, FluxOR thallium flux, dofetilide IC70 present; activation (rescue from dofetilide block), less the hit threshold, % at 10 µM; Q12809;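 active means activation above the mean of controls blocked by dofetilide plus 5 SD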;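 further: thallium influx through hERG after potassium depolarization seen as dye fluorescence rise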
# Target sequence (Q12809 whole entry, looked up): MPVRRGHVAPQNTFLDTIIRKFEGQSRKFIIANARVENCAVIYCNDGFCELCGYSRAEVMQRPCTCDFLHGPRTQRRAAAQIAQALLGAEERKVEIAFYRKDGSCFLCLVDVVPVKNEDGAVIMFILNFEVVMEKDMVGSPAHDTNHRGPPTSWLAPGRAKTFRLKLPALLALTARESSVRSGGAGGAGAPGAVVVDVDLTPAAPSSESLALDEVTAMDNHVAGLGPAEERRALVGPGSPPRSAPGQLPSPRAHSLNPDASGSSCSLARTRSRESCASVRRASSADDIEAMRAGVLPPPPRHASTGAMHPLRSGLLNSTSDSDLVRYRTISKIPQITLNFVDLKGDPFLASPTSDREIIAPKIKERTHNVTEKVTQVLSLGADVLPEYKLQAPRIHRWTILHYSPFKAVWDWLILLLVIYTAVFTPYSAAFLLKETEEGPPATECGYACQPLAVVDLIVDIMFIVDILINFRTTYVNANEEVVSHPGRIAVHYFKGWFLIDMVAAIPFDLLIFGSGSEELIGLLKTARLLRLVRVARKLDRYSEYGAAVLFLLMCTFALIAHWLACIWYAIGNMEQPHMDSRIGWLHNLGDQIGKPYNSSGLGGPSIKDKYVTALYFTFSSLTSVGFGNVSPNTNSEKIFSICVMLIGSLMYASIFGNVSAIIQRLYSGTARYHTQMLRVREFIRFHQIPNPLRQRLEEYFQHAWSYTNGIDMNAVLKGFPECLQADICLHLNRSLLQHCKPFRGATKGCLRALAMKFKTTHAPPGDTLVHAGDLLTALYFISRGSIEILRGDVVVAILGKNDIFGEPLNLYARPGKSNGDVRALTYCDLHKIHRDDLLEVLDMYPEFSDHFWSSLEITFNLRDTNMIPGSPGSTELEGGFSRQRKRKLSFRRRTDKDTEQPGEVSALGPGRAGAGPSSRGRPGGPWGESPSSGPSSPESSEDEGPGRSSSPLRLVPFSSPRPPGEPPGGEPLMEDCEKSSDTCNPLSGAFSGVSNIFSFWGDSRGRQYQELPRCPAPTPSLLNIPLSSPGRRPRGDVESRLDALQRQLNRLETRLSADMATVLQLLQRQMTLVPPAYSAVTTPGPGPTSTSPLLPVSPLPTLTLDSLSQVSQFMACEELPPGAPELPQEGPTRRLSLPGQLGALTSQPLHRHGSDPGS
# KCNK3 block: human KCNK3 channel inhibition, primary screen. B-score at 10 µM. CHO-KCNK3 thallium flux, FluxOR fluorescence; active compounds read low. 0.84% of 340,000 active;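 active means B-score under library mean minus 4 SD, starting fluorescence ratio at most library mean plus 5 SD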;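 further: more negative B-score means stronger inhibition of thallium flux through KCNK3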
# KCNQ1 block: human KCNQ1 channel inhibition. P51787. CHO-K1 KCNQ1, FluxOR thallium flux fluorescence; active compounds read high. B-score at 10 µM. 1.3% of 310,000 active. AID 2642;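 active means compounds whose thallium flux B-score, printed positive for inhibition, exceeds three library SD while starting fluorescence stays within three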;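 further: channel opened by potassium depolarization with thallium stimulus after 20 min compound exposure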
# Kir21 inh: Kir2.1 (mouse) channel inhibition | P35561 | HEK293-Kir2.1, FluxOR thallium flux fluorescence; active compounds read low | B-score at 10 µM | 0.85% of 310,000 active;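 active means fluorescence ratio B-score at or below minus 3 SD of library scores, with starting-brightness B-score within 2 SD, cut at about -4.2 in these data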;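 further: channel flux triggered by added potassium and thallium sulfate stimulus; B-score of peak minus minimum fluorescence over baseline after thallium stimulus; more negative B-score means stronger Kir2.1 block with less thallium influx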
# KCNK9 block: blocks the human KCNK9 two-pore domain potassium channel; AID 488922; 1.2% of 310,000 active; Q9NPC2; B-score at 10 µM; HEK293 KCNK9, FluxOR thallium flux fluorescence; active compounds read low;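 active means ratio B-score over 3 SD below the library mean, with starting fluorescence within 5 SD of its mean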;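 further: negative B-score means less thallium flux so channel inhibition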
# KCNQ1 inh valid: human KCNQ1 channel inhibition, validation assay. AID 588353. 93% of 1,600 active. inhibition, % at 10 µM. KCNQ1 cell line, FluxOR thallium flux fluorescence. shares compounds with KCNQ1 block;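 active means primary screen active, with duplicate mean exceeding buffer control mean plus 3 SD of buffer wells, cut at about 28% in these data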;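 further: 0% = buffer control ratio and 100% = XE991 inhibitor control ratio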
# CHO Tl flux: counter-screen for KCNQ1 inhibitors: effect in parental CHO cells; 21% of 1,600 active; fluorescence ratio (Tl flux) at 10 µM; shares compounds with KCNQ1 block; AID 588366; parental CHO-K1, FluxOR thallium flux fluorescence ratio; active compounds read low; zero means no signal rise above baseline;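 active means mean of duplicate thallium-flux fluorescence ratios in parental host cells more than 5 SD below the buffer control mean, cut at about 0.38 in these data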;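 further: ratio is peak minus minimum fluorescence divided by baseline fluorescence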
# KCNQ1 ephys val: blocks human KCNQ1 current in automated patch clamp. shares compounds with KCNQ1 block. KCNQ1-CHO cells. calls only at 10 µM. 20% of 490 active. AID 624120;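 active means KCNQ1 current drop exceeding 3 SD of negative control wells, seen in both duplicate runs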;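 further: steady state current during a 2 s step from -80 to +40 mV; negative values mean current inhibition and positive values mean potentiation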
# KCNQ2 inh: rat KCNQ2 inhibition in KCNQ1 inhibitor specificity screen; KCNQ2 cells, FluxOR thallium flux fluorescence; 71% of 1,600 active; AID 651746; shares compounds with KCNQ1 block; inhibition, % at 10 µM;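 active means mean percent inhibition of the KCNQ2 thallium signal more than 5 SD above the buffer-only control wells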;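 further: KCNQ2 expressed in CHO cells; 0% = buffer control wells and 100% = XE-991 inhibitor control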
# KCNQ1-KCNE1 inh: human KCNQ1/KCNE1 inhibition in KCNQ1 specificity screen. shares compounds with KCNQ1 block. KCNQ1/KCNE1 cells, FluxOR thallium flux fluorescence. inhibition, % at 10 µM. 77% of 1,600 active. AID 652147;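 active means mean percent inhibition of duplicate wells above the buffer-only control mean plus 3 SD of those controls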;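 further: 0% = buffer only wells and 100% = XE-991 inhibitor control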
# KCNK9 inh conf: confirmation of human KCNK9 potassium channel inhibitors; shares compounds with KCNK9 block; HEK293 KCNK9 cells, FluxOR thallium flux fluorescence; inhibition, % at 10 µM; 43% of 4,900 active;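 active means thallium signal inhibited by more than 5 SD of the compound-free buffer control wells, on both duplicate plates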;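 further: 0% = assay buffer control wells without compound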
# Kir2-1 spec: mouse Kir2.1 off-target activity of KCNK9 modulators; shares compounds with KCNK9 block; Kir2.1 cells, FluxOR thallium flux fluorescence; inhibition, % at 10 µM; 4% of 4,900 active; AID 492993;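 active means thallium signal drop more than 5 SD beyond the mean of the no-compound control wells, seen in both duplicate plates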;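 further: signal is fluorescence rise after thallium addition divided by baseline fluorescence; plate controls were assay buffer only for no effect and full block by chlorpromazine control for full effect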
# KCNK9 uninduced: second counter-screen for KCNK9 modulators: effect in non-induced cells | shares compounds with KCNK9 block | non-induced KCNK9-HEK293, FluxOR thallium flux | inhibition, % at 10 µM | 40% of 4,900 active | AID 492997;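 active means thallium signal drop beyond 5 SD of the untreated control mean, on both duplicate plates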;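 further: plate controls were buffer only IC0 wells for no effect and SID17386958 at its maximal inhibitory level for full effect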
# The depositor's hits bear a star; i = inactive; x = no result shown; + = active, no number. Hits are enriched below; roughly 3.8% of the tested compounds scored in any of these assays.
SMILES,KCNQ1 pot,hERG rescue,KCNK3 block,KCNQ1 block,Kir21 inh,KCNK9 block,KCNQ1 inh valid,CHO Tl flux,KCNQ1 ephys val,KCNQ2 inh,KCNQ1-KCNE1 inh,KCNK9 inh conf,Kir2-1 spec,KCNK9 uninduced
CC1Cc2nc(SCC(=O)N3CCN(c4ccccc4)CC3)n(CCc3ccccc3)c(=O)c2S1 (stereo unspecified),i,-26,i,8*,2.3,i,70*,0.44,x,84%*,175%*,i,i,i
CC(NC(=O)C1CCC(C(C)(C)C)CC1)C(c1ccccc1)N1CCOCC1 (stereo unspecified),i,-10,i,i,-1.8,i,x,x,x,x,x,i,i,i
CCN(CC)C(=O)c1cncc(C(=O)N(CC)CC)c1-c1ccccc1,i,-12,i,i,0.2,i,x,x,x,x,x,x,x,x
NC(=O)Cn1c(=O)n(CC(=O)N2CCCCC2)c(=O)c2sccc21,i,-5,i,i,0.51,i,x,x,x,x,x,x,x,x
CN1CCN(C(=O)CCNC(=O)Cn2cnc3ccccc3c2=O)CC1,i,-3,i,i,-1.6,i,x,x,x,x,x,x,x,x
O=C(Nc1ccccc1)NC1CC2CCC(C1)N2Cc1nnnn1Cc1ccc2c(c1)OCO2 (stereo unspecified),i,-13,i,i,0.13,i,x,x,x,x,x,x,x,x
COC(=O)c1cc(NC(=O)C2(S(=O)(=O)c3ccc(C)cc3)CC2)cc(C(=O)OC)c1,i,-5,i,i,0.9,i,x,x,x,x,x,i,i,i
O=C(CC(=O)c1ccccc1)Nc1cc(C(F)(F)F)ccc1Cl,i,-6,i,i,0.38,i,x,x,x,x,x,x,x,x
N#Cc1c(N)nc2c(c1-c1ccc3c(c1)OCO3)CCc1ccccc1-2,i,-5,i,13*,0.84,-11*,120*,0.35*,x,109%*,181%*,31%*,i,30%*
CCc1cccc(OCC(=O)Nc2ccc(C)c(S(=O)(=O)N3CCCCCC3)c2)c1,i,-6,i,10*,-0.34,i,122*,0.45,i,116%*,106%*,i,i,33%*
Clc1ccc(-c2cc3ccccc3nc2N2CCOCC2)cc1,i,-14,i,11*,1,i,130*,0.47,x,98%*,182%*,i,i,28%*
COC(=O)C[C@H](NC(=O)Cn1cnc2c(OCc3ccccc3)ncnc21)C(=O)OC,x,x,i,x,x,x,x,x,x,x,x,x,x,x
Cn1nc(C(C)(C)C)c([N+](=O)[O-])c1C(=O)Nc1ccccc1,i,-10,i,i,-0.05,i,x,x,x,x,x,x,x,x
Cc1cccc(N(CC(=O)NC2CC3CCC2C3)S(=O)(=O)c2ccccc2)c1 (stereo unspecified),i,-7,i,6*,-0.33,i,50*,0.43,x,79%*,61%*,i,i,i
CCC(Oc1ccccc1)C(=O)Nc1ccccc1N1CCCCC1 (stereo unspecified),i,-10,i,6*,-0.15,-15*,121*,0.45,i,99%*,143%*,50%*,i,41%*
Cc1cc(C)n(-c2nc(SCCN(C)C)c3c4c(sc3n2)CCCC4)n1,i,-32,i,14*,-8*,-9.8*,88*,0.4,x,109%*,112%*,44%*,44%*,28%*
Cc1ccc(-n2cccn2)c(CN2CCCC(C(=O)c3ccc4c(c3)OCO4)C2)c1 (stereo unspecified),i,-17,i,8*,-0.05,i,66*,0.39,x,112%*,80%*,i,i,i
CCCn1c(SCC(=O)NCC)nc2sc3c(c2c1=O)CCC3,i,-1,i,i,-0.18,i,x,x,x,x,x,x,x,x
S=C(c1ccc(-c2cccc(Cl)c2)o1)N1CCCCC1,i,-9,i,6*,0.12,-8.8*,92*,0.41,i,87%*,100%*,32%*,i,32%*
CCOC(=O)c1nnn(-c2nonc2-n2cccc2)c1CN1CCC(C)CC1,i,-14,-9.1*,6*,-1.4,-9.3*,88*,0.39,x,71%*,128%*,i,i,32%*
Cc1cccn2c(=O)c3cc(C(=O)NC4CCCC4)c(=N)n(Cc4ccc(F)cc4)c3nc12,i,-19,i,i,0.46,i,x,x,x,x,x,x,x,x
COC(=O)c1ccc(N2C(=O)CC(N3CCN(c4ccccc4)CC3)C2=O)cc1 (stereo unspecified),i,-6,i,i,-0.88,i,x,x,x,x,x,x,x,x
CC(C)(CCl)C(=O)Nc1ccc(C(F)(F)F)cc1,i,-4,i,6*,-0.01,i,56*,0.5,x,66%*,68%*,x,x,x
Cc1cccc(N2CCN(C(=O)C(Cc3ccccc3)n3cccc3)CC2)c1C (stereo unspecified),i,-13,i,9*,-1.7,-9.8*,140*,0.31*,x,126%*,+,49%*,i,36%*
CCN(CC(=O)Nc1cc(S(=O)(=O)N2CCCCC2)ccc1Cl)Cc1ccccc1,i,-14,i,11*,-1.5,i,86*,0.4,x,104%*,136%*,i,i,i
COc1ccc(-c2nnc(SCC(=O)Nc3sc4c(c3C#N)CCC4)n2CC2CCCO2)cc1 (stereo unspecified),x,x,i,x,x,x,x,x,x,x,x,x,x,x
COc1cc2ccccc2cc1C(=O)Nc1ccccc1N1CCCC1,i,-14,i,20*,-0.48,-9*,99*,0.46,i,82%*,110%*,35%*,i,34%*
CCN(CC)S(=O)(=O)c1ccc(C)c(NC(=S)Nc2cccc(S(=O)(=O)N3CCCCCC3)c2)c1,i,-21,i,6*,-2.7,i,86*,0.4,x,87%*,89%*,i,i,i
